From ChEMBL document CHEMBL1145986, “Dual protein farnesyltransferase-geranylgeranyltransferase-I inhibitors as potential cancer chemotherapeutic agents” (J Med Chem, 2003)

What was measured:
[1] = target: T1, Geranylgeranyl transferase type I (Homo sapiens, UniProt P49354+P53609); test: Concentration required to inhibit recombinant human geranylgeranyl transferase type I (GGTase-I) catalyzed incorporation of [3H]GGPP to the C-terminus of human K-Ras.; assay type: protein-complex assay
Outline: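 Human GGTase-I transferring [3H]GGPP onto a biotinylated peptide matching the human K-Ras C-terminus. IC50 is the concentration giving 50% inhibition of incorporation. For the GGPP-competition check, IC50 was also determined at 20, 100 and 500 nM GGPP. Data with n > 2 are given as mean ± SEM.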

[2] = target: T2, Protein farnesyltransferase (Homo sapiens, UniProt P49354+P49356); test: Concentration required to inhibit recombinant human farnesyltransferase (FTase) catalyzed incorporation of [3H]FPP into recombinant Ras-CVIM.; assay type: protein-complex assay
[3] = target: Protein farnesyl/geranylgeranyl transferase (Homo sapiens, UniProt P49354+P49356+P53609); test: Inhibition of K-Ras processing, farnesylation and/or geranylgeranylation in human PSN1 cells; assay type: functional, cell-based
Outline: (§1)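 PSN-1 pancreatic carcinoma cells were exposed to inhibitor for 24 h. Lysates were run on SDS-PAGE and Western blotted with antibodies to hDJ2, Rap1a or K-Ras. Unprocessed and prenylated forms were told apart by their different electrophoretic mobility.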

[4] = target: T2, Protein farnesyltransferase; test: Inhibition of hDJ2 protein farnesylation; assay type: functional; outline: as §1
[5] = target: T1, Geranylgeranyl transferase type I; test: Inhibition of Rap1a protein geranylgeranylation in human PSN1 cells; assay type: functional, cell-based; outline: as §1

Row | Structure (SMILES) | IC50 [1] [nM] | IC50 [2] [nM] | EC50 [3] [nM] | EC50 [4] [nM] | EC50 [5] [nM]
1 | CCC1(c2cccc(Oc3cc(Cc4cncn4C)ccc3C#N)c2)CCCCN(C)C1=O (stereo unspecified) | 10 | 0.6 |  |  | 
2 | N#Cc1ccc(Cn2ccnc2)cc1Oc1cccc(C2CCCCNC2=O)c1 (stereo unspecified) | 1200 | 41 |  |  | 
3 | CCC1(c2cccc(Oc3cc(C(C)(N)c4cncn4C)ccc3C#N)c2)CCCCN(C)C1=O (stereo unspecified) | 5.1 | 0.38 |  |  | 
4 | CCC1(c2cccc(Oc3cc(Cc4cnc[nH]4)ccc3C#N)c2)CCCCN(C)C1=O (stereo unspecified) | 12 | 13 |  |  | 
5 | CCC1(c2cccc(Oc3cc(C(=O)c4cncn4C)ccc3C#N)c2)CCCCN(C)C1=O (stereo unspecified) | 10000 | 1800 |  |  | 
6 | CC[C@@]1(c2cccc(Oc3cc(Cn4ccnc4)ccc3C#N)c2)CCCCN(C)C1=O | 5.8 | 1.4 |  |  | 
7 | CC[C@]1(c2cccc(Oc3cc(Cn4ccnc4)ccc3C#N)c2)CCCCN(C)C1=O | 25 | 5.3 |  |  | 
8 | CC[C@@]1(c2cccc(Oc3cc([C@](C)(N)c4cncn4C)ccc3C#N)c2)CCCCN(C)C1=O | 3.6 |  | 340 | 2.1 | 470
9 | CN1CCCC[C@@](CCC(F)(F)F)(c2cccc(Oc3cc([C@](C)(N)c4cncn4C)ccc3C#N)c2)C1=O | 2.5 | 0.19 | 207 | 3.1 | 47
10 | CCC[C@@]1(c2cccc(Oc3cc([C@](C)(N)c4cncn4C)ccc3C#N)c2)CCCCN(C)C1=O | 2.9 | 0.46 | 100 | 0.9 | 220
11 | CN1CCCCC(c2cccc(Oc3cc(Cn4ccnc4)ccc3C#N)c2)C1=O (stereo unspecified) | 560 | 61 |  |  | 
12 | CCC1(c2cccc(Oc3cc(C(C)(O)c4cncn4C)ccc3C#N)c2)CCCCN(C)C1=O (stereo unspecified) | 13 | 1.2 |  |  | 
13 | CN1CCCC[C@@H](c2cccc(Oc3cc([C@](C)(N)c4cncn4C)ccc3C#N)c2)C1=O | 92 | 11 |  |  | 
14 | CCC1(c2cccc(Oc3cc(Cn4ccnc4)ccc3C#N)c2)CCCCNC1 (stereo unspecified) | 280 | 100 |  |  | 
15 | CCC1(c2cccc(Oc3cc(Cn4ccnc4)ccc3C#N)c2)CCCCNC1=O (stereo unspecified) | 20 | 1.3 |  |  | 
16 | CN1CCCC[C@@](CCC2CC2)(c2cccc(Oc3cc([C@](C)(N)c4cncn4C)ccc3C#N)c2)C1=O | 0.81 | 0.18 | 1290 | 11 | > 1000
17 | CN1CCCC[C@@](C)(c2cccc(Oc3cc([C@](C)(N)c4cncn4C)ccc3C#N)c2)C1=O | 30 | 0.41 | 3730 | 26 | 3990
18 | CCC1(c2cccc(Oc3cc(C(N)c4cncn4C)ccc3C#N)c2)CCCCN(C)C1=O (stereo unspecified) | 8 | 0.19 |  |  | 
19 | CC[C@]1(c2cccc(Oc3cc([C@@](C)(N)c4cncn4C)ccc3C#N)c2)CCCCN(C)C1=O | 54 | 7.6 | 8000 | 120 | 3200
20 | CCC1(c2cccc(Oc3cc(Cn4ccnc4)ccc3C#N)c2)CCCCN(C(C)=O)C1 (stereo unspecified) | 8.9 | 1.9 |  |  | 
21 | CCC1(c2cccc(Oc3cc(C(O)c4cncn4C)ccc3C#N)c2)CCCCN(C)C1=O (stereo unspecified) | 17 | 2 |  |  | 
22 | CN1CCCC[C@@](CC2CC2)(c2cccc(Oc3cc([C@](C)(N)c4cncn4C)ccc3C#N)c2)C1=O | 2.1 | 0.3 | 220 | 1.5 | 87
23 | CCCC[C@@]1(c2cccc(Oc3cc([C@](C)(N)c4cncn4C)ccc3C#N)c2)CCCCN(C)C1=O | 1.4 | 0.12 | 320 | 4 | 250
24 | CCC1(c2cccc(Oc3cc(Cn4ccnc4)ccc3C#N)c2)CCCCN(C)C1=O (racemic) | 7.2 | 3 |  |  | 
25 | CC[C@]1(c2cccc(Oc3cc([C@](C)(N)c4cncn4C)ccc3C#N)c2)CCCCN(C)C1=O (stereo in doubt) | 4.5 | 1.5 | 1900 | 11 | 720
26 | CC[C@@]1(c2cccc(Oc3cc([C@@](C)(N)c4cncn4C)ccc3C#N)c2)CCCCN(C)C1=O (stereo in doubt) | 13 | 0.36 | 230 | 6 | 140
